Measurements from ChEMBL document CHEMBL3085682, “Santacruzamate A, a potent and selective histone deacetylase inhibitor from the Panamanian marine cyanobacterium cf. Symploca sp” (J Nat Prod, 2013).
Values joined by “and” are separate entries in the source; they are usually repeats but may differ in a detail not shown here. Identical values can stand only once. Active and inactive are the calls of the source. The rule behind the calls is not given here.

Legend:
[1] = target: T1, Histone deacetylase 4 (Homo sapiens, UniProt P56524); experiment: Inhibition of human recombinant HDAC4 at 1 uM after 30 mins by fluorescence assay
Procedure, shortened: (§1)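 Human recombinant HDAC isozyme with fluorogenic kit substrate, incubated with inhibitor 30 min at 37 °C. Deacetylation stopped by developer containing trichostatin A (1 μM final), then 15 min at room temperature. Fluorescence read at excitation 360 nm, emission 460 nm; percent inhibition, IC50 from nonlinear regression over varying concentrations; SAHA control.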

[2] = Cytotoxicity against human HDF after 72 hrs by MTS-PMS assay; conditions: HDF cells
Procedure, shortened: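 Dermal fibroblasts cultured in DMEM/F-12 with 40% FBS and 1% pen/strep; 5000 cells/well allowed to adhere 24 h at 37 °C, 5% CO2, then treated in triplicate at varying concentrations for 72 h. Antiproliferative readout by MTS–PMS; GI50 fitted by nonlinear regression; SAHA positive control.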

[3] = tested on: HCT-116; experiment: Cytotoxicity against human HCT116 cells after 96 hrs by MTS-PMS assay; type: functional
[4] = tested on: HuT78; experiment: Cytotoxicity against human HUT78 cells after 72 hrs by MTS-PMS assay; type: functional
Procedure, shortened: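 HuT-78 maintained in Iscove's modified Dulbecco's medium, 20% FBS, 1% pen/strep, 1% L-glutamine; seeded in log phase at 50 000 cells/well, held 4 h at 37 °C, 5% CO2, then dosed in triplicate over a concentration range for 72 h. MTS–PMS readout; GI50 by nonlinear regression; SAHA positive control.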

[5] = target: T2, Protein deacetylase HDAC6 (Homo sapiens, UniProt Q9UBN7); experiment: Inhibition of human recombinant HDAC6 after 30 mins by fluorescence assay
T2 sequence (Q9UBN7 whole entry): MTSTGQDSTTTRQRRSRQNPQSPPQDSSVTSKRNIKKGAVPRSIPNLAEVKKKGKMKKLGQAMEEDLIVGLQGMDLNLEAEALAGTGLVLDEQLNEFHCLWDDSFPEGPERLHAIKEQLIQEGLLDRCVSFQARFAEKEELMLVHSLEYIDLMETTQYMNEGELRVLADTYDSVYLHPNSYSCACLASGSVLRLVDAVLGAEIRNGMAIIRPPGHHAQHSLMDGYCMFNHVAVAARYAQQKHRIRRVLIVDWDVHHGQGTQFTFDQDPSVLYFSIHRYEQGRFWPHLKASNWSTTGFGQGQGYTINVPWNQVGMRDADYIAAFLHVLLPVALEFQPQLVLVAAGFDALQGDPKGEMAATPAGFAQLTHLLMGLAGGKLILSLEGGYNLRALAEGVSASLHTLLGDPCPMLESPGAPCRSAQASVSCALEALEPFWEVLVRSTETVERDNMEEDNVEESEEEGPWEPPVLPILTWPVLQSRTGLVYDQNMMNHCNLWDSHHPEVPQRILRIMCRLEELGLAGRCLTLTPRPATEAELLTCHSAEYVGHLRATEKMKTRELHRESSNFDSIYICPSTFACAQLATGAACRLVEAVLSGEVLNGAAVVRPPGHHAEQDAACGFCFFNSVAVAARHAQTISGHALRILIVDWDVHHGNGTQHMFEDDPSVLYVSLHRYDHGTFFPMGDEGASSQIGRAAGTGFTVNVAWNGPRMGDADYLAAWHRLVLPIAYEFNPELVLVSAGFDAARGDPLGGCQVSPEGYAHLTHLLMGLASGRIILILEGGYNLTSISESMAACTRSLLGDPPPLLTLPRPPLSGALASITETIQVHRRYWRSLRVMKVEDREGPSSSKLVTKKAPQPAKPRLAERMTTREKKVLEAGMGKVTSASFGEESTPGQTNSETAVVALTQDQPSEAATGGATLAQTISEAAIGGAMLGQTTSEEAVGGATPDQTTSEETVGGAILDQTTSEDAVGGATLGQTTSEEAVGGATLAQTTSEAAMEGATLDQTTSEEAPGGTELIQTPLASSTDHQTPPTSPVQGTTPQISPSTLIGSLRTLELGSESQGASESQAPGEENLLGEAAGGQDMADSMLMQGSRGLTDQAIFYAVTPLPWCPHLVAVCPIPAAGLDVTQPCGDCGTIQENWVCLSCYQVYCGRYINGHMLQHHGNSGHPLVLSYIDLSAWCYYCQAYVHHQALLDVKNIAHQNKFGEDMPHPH

[6] = target: T1, Histone deacetylase 4; experiment: Inhibition of human recombinant HDAC4 after 30 mins by fluorescence assay; procedure, shortened: as §1
[7] = target: Histone deacetylase 2 (Homo sapiens, UniProt Q92769); experiment: Inhibition of human recombinant HDAC2 after 30 mins by fluorescence assay
[8] = tested on: HCT-116; experiment: Ratio of IC50 for human HCT116 cells to IC50 for human HUT78 cells; type: functional

T1 sequence (P56524 whole entry): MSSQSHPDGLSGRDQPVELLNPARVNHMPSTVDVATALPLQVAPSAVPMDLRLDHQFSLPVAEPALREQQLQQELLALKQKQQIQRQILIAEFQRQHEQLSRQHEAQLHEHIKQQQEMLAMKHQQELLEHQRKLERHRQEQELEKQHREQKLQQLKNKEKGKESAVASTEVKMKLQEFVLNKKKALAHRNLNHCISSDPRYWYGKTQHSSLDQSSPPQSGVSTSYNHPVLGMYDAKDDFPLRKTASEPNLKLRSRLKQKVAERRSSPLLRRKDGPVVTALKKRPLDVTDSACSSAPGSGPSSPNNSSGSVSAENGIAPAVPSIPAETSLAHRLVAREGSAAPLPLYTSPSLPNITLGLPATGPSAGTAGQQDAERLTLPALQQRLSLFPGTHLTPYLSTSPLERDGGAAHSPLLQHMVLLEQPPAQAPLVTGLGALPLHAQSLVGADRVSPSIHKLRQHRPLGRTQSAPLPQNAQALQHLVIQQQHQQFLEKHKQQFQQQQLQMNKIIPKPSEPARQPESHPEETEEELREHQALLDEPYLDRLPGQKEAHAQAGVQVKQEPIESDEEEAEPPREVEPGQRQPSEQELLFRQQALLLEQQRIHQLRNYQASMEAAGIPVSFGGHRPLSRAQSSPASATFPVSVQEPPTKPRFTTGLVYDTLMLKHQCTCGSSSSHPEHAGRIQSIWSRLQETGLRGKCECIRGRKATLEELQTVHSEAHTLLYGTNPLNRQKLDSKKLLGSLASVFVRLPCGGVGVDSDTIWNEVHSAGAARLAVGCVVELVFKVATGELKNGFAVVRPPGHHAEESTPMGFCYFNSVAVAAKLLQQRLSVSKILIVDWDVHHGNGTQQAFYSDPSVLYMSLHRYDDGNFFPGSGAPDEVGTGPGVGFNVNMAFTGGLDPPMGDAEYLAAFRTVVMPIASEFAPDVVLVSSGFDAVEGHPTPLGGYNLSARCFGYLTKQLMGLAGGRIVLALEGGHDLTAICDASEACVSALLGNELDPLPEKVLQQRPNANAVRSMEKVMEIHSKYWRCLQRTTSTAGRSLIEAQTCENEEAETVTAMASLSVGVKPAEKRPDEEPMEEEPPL
Chain of Histone deacetylase 2 (Q92769 whole entry): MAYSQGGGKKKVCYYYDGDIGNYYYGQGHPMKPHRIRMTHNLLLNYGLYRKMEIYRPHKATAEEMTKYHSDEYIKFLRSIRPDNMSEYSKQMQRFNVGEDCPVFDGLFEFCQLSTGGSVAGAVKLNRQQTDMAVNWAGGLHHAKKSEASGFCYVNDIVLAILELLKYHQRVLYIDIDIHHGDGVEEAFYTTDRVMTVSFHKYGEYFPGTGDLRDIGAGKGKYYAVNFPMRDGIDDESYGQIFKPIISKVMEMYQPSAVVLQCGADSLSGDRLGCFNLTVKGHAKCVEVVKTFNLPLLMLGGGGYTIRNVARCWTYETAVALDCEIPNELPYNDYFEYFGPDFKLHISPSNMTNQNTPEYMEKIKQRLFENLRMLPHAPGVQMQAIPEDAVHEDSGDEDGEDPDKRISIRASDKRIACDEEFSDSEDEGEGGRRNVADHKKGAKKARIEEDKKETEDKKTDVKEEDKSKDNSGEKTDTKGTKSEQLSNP

O=C(CCCC(=O)NCCc1ccccc1)NO
inhibition [1]: Active | GI50 at 72 h [2]: > 100000 nM | GI50 ([3]; Homo sapiens, HCT-116, 96 h): 2300 nM | GI50 ([4]; Homo sapiens, HuT78, 72 h): 700 nM | IC50 [5]: 386 nM | IC50 [6]: > 1000 nM | IC50 [7]: 3.5 nM

CCOC(=O)NCCCC(=O)NCCc1ccccc1
Ratio IC50 [8]: 20 | inhibition [1]: Active | GI50 at 72 h [2]: > 100000 nM | GI50 [3]: 29400 nM | GI50 ([3]; Homo sapiens, HCT-116, 96 h): 28300 nM | GI50 [4]: 1400 nM | GI50 ([4]; Homo sapiens, HuT78, 72 h): 1300 nM | IC50 [5]: 433 nM and 434 nM | IC50 [6]: > 1000 nM | IC50 [7]: 0.112 nM and 0.119 nM
